Assay outcomes: PubChem, Johns Hopkins Ion Channel Center
TRPC4 potent = allosteric potentiators of mouse TRPC4 channel; Q9QUQ5; HEK293 TRPC4beta/mu-opioid, DAMGO EC20, Fluo-4 Ca2+ flux; stronger effect = higher value; B-score at 10 µM; hit rate 0.42% among 310,000;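 active = B-score of calcium response area above 5 SD of library B-scores, with initial fluorescence ratio within 5 SD of library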;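 note: B-score of integrated fluorescence ratio over time as area under calcium response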
Target sequence (Q9QUQ5 whole entry, looked up): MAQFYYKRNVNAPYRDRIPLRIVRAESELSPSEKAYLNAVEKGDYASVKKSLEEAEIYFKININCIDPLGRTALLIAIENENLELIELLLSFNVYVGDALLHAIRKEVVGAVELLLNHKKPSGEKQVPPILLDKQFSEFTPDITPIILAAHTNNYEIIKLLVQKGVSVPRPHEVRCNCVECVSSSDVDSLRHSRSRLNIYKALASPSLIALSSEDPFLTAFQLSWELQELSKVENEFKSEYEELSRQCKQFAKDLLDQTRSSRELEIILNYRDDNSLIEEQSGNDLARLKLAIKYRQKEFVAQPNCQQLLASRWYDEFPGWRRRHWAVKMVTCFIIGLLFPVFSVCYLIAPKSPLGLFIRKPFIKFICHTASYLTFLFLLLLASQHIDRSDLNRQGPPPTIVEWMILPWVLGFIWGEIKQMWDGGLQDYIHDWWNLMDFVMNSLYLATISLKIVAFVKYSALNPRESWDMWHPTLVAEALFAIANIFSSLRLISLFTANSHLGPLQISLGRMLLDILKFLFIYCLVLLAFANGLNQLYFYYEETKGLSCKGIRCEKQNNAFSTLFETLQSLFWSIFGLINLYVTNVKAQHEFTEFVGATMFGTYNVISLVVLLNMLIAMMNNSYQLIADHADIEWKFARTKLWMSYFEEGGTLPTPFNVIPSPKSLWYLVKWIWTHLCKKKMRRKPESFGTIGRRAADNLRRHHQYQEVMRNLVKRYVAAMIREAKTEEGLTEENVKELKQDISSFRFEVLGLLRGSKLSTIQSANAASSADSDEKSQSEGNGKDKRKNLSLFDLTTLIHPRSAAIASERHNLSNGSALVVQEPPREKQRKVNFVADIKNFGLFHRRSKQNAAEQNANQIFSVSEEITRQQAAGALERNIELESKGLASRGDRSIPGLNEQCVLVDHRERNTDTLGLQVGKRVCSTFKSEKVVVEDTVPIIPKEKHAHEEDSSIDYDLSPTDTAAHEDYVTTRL
TRPC4 block = TRPC4 (mouse) channel inhibition; HEK293 TRPC4beta/mu-opioid, DAMGO-evoked Fluo4 calcium flux; stronger effect = lower value; B-score at 10 µM; Q9QUQ5; hit rate 0.39% among 300,000; AID 2247;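 active = B-score over 3 SD under the library average, no early fluorescence shift, positive overall ratio signal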
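Assay system – HEK293 line stably carrying TRPC4beta and mu-opioid receptor · Doses – single dose · Detection – Fluo4 calcium-dye fluorescence, kinetic read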
TRPC6 act = activates the mouse TRPC6 cation channel. Q61143. HEK293-TRPC6 membrane potential dye fluorescence; stronger effect = higher value. B-score at 10 µM. hit rate 0.13% among 310,000. AID 2550;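 active = B-score of the integrated fluorescence ratio above library mean plus 3 SD, and starting fluorescence ratio within library mean plus 5 SD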;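 note: higher score means more depolarization so channel activation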
TRPC4 act = TRPC4 (mouse) channel activation. Q9QUQ5. HEK293 TRPC4beta/mu-opioid, Fluo4 calcium fluorescence; stronger effect = higher value. B-score at 10 µM. hit rate 0.49% among 310,000. AID 2237;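 active = B-score above 5 SD of library B-scores, and initial fluorescence ratio not above library mean plus 5 SD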;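 note: positive B-score marks a calcium rise read as TRPC4 activation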
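Test system: HEK293 cells stably co-expressing mouse TRPC4beta and mu-opioid receptor | Schedule: Fluo4 dye loading 45 min at room temperature, 110 s recording | Measured by: Kinetic Fluo4 calcium fluorescence, 5 s baseline at 1 Hz | Evaluation: B score of integrated ratio | Controls: Buffer (low) and maximal DAMGO (high)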
TRPC6 inh = inhibitors of mouse TRPC6 channel; B-score at 10 µM; Q61143; HEK293-TRPC6, membrane potential dye, ACh-evoked depolarization; stronger effect = lower value; hit rate 1.1% among 310,000; AID 2553;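 active = B-score under library mean minus 3 SD, initial fluorescence not abnormally high, positive integrated signal ratio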;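 note: B-score derived from integrated fluorescence ratio over the kinetic read; more negative B-score means stronger inhibition of depolarization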
TRPC4 spec 2 = second selectivity test of TRPC6 inhibitors: effect on mouse TRPC4. shares compounds with TRPC6 inh. HEK293 TRPC4/MOR, membrane potential dye fluorescence; channel activated by saturating DAMGO dose. inhibition, % at 10 µM. hit rate 42% among 920. AID 2776;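 active = compounds whose fluorescence signal differed from control wells by over 3 SD, either direction, in both duplicate plates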
TRPC4 spec = selectivity of TRPC6 inhibitors: effect on mouse TRPC4. shares compounds with TRPC6 inh. hit rate 61% among 920. activity change, negative = inhibition, % at 10 µM. HEK293 TRPC4/mu-opioid, membrane potential fluorescence;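 active = rise or fall in signal beyond 3 SD of buffer-only wells in both replicate plates, either sign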;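 note: integrated kinetic ratio of fluorescence range over baseline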
HEK293 MPD ctr 2-1 = parental HEK293 nonspecific activity of TRPC6 inhibitors, second screen; shares compounds with TRPC6 inh; parental HEK293 membrane potential dye fluorescence; maximal acetylcholine challenge after compound addition; signal change vs control, % at 10 µM; hit rate 31% among 920;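 active = membrane potential signal moving either way by over 3 SD of the maximum-effect control, in both duplicate plates, meaning non-specific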
HEK293 MPD ctr-1 = checks TRPC6 inhibitor effects in parental HEK293 cells. shares compounds with TRPC6 inh. parental HEK293 membrane potential dye fluorescence. membrane potential signal change, % at 10 µM. hit rate 60% among 920. AID 2780;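 active = membrane potential signal shifting up or down by more than 3 SD of buffer-only wells, on both duplicate plates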
HEK293 MPD ctr-2 = checks TRPC6 modulator effects in parental HEK293 cells; shares compounds with TRPC6 inh; membrane potential dye fluorescence; membrane potential signal change, % at 10 µM; hit rate 51% among 2,400; AID 488924;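 active = membrane potential signal moves up or down beyond 5 SD from buffer-only wells, on both duplicate plates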
HEK293 MPD ctr 2-2 = parental HEK293 nonspecific activity of TRPC6 modulators, second screen; shares compounds with TRPC6 inh; membrane potential dye fluorescence; after compound, maximal acetylcholine stimulation; inhibition, % at 10 µM; hit rate 14% among 2,400; AID 488926;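 active = membrane potential signal drops by more than 5 SD from the mean control signal, in both duplicate plates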;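 note: plate controls were acetylcholine ECmax control wells for no effect and buffer only wells for full effect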
TRPC4/MOR mod = tests whether TRPC6 modulators also affect mouse TRPC4 | AID 488927 | HEK293 TRPC4/mu-opioid, membrane potential fluorescence | hit rate 69% among 2,400 | shares compounds with TRPC6 inh | percent change from control (negative = decrease, positive = increase), % at 10 µM;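 active = membrane potential signal moved up or down beyond 5 SD of buffer control wells, in both duplicate plates, actives on both sides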;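 note: plate controls were assay buffer wells for no effect and DAMGO maximal-effect wells for full effect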
TRPC4 ctr inh 2 = second selectivity test of TRPC6 modulators against mouse TRPC4; hit rate 55% among 2,400; HEK293 TRPC4/mu-opioid, membrane potential dye fluorescence; stimulated with maximal-effect DAMGO; inhibition, % at 10 µM; AID 488928; shares compounds with TRPC6 inh;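 active = drop in membrane potential signal beyond 5 SD of the control wells in both duplicate plates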;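 note: TRPC4 counter screen for TRPC6 hits run under conditions tuned for TRPC6 not TRPC4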
TRPC6 block conf = mouse TRPC6 inhibitor confirmation; shares compounds with TRPC6 inh; HEK293-TRPC6, membrane potential dye, ACh-evoked depolarization; inhibition, % at 10 µM; hit rate 43% among 3,300;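 active = fluorescence ratio falls more than 5 SD below the full-stimulation control mean, in both duplicate runs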;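 note: integrated fluorescence ratio of peak minus minimum over baseline after agonist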
TRPC6 act confirm = mouse TRPC6 activator confirmation. shares compounds with TRPC6 inh. HEK293-TRPC6 membrane potential dye fluorescence, FDSS. activation, % at 10 µM. hit rate 11% among 2,800. AID 488961;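 active = ratio signal rise beyond 5 SD above unstimulated control wells' mean, seen in both duplicate runs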;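 note: plate controls were buffer EC0 wells for no effect and acetylcholine ECmax response for full effect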
Numbers without * were called inactive; i = inactive; · = no result shown; + = active, no number; ! = not active in a repeat. Most compounds without a hit are left out; they make up all but 2.3% or so of the library.

SMILES	TRPC4 potent	TRPC4 block	TRPC6 act	TRPC4 act	TRPC6 inh	HEK293 MPD ctr-2	HEK293 MPD ctr 2-2	TRPC4/MOR mod	TRPC4 ctr inh 2	TRPC6 block conf	TRPC6 act confirm	others
CN1CCc2nc3sc(C#N)c(N)c3c(-c3cccs3)c2C1	i	i	i	i	-9.2*	-192%*	i	-32%*	34%*	i	i
CCN(CC)CCCOC(=O)C(OC)(c1ccccc1)c1ccccc1	i	i	i	i	-6.4*	153%*	78%*	34%*	i	61%*	·
CN(CCc1ccccc1)Cc1c[nH]c2ccccc12	i	i	i	i	i	·	·	·	·	·	·
CCC(C)N1CCN(C(=O)Cc2ccccc2)CC1 (stereo not given)	i	i	i	i	-7.1*	·	·	·	·	i	i	TRPC4 spec 2=i;TRPC4 spec=i;HEK293 MPD ctr 2-1=i;HEK293 MPD ctr-1=i
O=C(CF)NC(Nc1cccc2cccnc12)C(Cl)(Cl)Cl (stereo not given)	i	i	i	i	i	·	·	·	·	·	·
CC(=O)NC(Cc1ccc(N(CCCl)CCCl)cc1)C(=O)NCC(=O)NCC(=O)O (stereo not given)	i	i	i	i	i	·	·	·	·	·	·
Fc1ccccc1CN1CCN(c2ccc(Cl)cc2)CC1	i	i	i	i	i	·	·	·	·	·	·
Cc1cccc(NC2=NCCCS2)c1	i	i	i	i	i	·	·	·	·	·	·
CCCCC/C(=N/O)c1c(C)[nH]c2ccccc12	i	i	i	i	i	·	·	·	·	·	·
O=C1OC(c2ccc([N+](=O)[O-])cc2)=N/C1=C/N1CC2CC(C1)c1cccc(=O)n1C2 (stereo not given)	i	i	37*	96*	i	272%*	102%*	57%*	31%*	·	124%*
CCCCCCCSc1cc(OC)c(CCNC)cc1OC	i	i	i	i	-5.1*	i	i	i	50%*	43%*	i
COc1nc2ccccc2nc1N1CCN(C)CC1	i	i	i	i	i	·	·	·	·	·	·
O=c1[nH]c(=O)n(C2CCCCC2)c(O)c1/C=C/C=Nc1ccccc1	i	i	i	i	i	·	·	·	·	·	·
CC(=O)O[C@H]1CC[C@@]2(C)[C@H](C1)C(=O)C[C@H]1[C@@H]3CC[C@@H]4[C@@H](CN5C[C@@H](C)CC[C@H]5[C@@]4(C)O)[C@@H]3C[C@@H]12	i	i	i	i	i	·	·	·	·	·	·
CCCn1ncc(CN2CCCC(C(=O)c3cccc(OC)c3)C2)c1C (stereo not given)	i	i	i	i	-5.9*	124%*	i	28%*	i	50%*	·
COc1ccc(C(=O)C2CCCN(C3CSCCSC3)C2)cc1OC (stereo not given)	i	i	i	167*	-7.7*	i	83%*	59%*	36%*	72%*	i
O=C(/C=C/c1c[nH]c2ccccc12)c1c(O)n(CCc2ccccc2)c(=O)[nH]c1=O	i	i	144*	i	i	+	i	392%*	i	i	390%*
Cc1nonc1OCCNCCNc1ccc([N+](=O)[O-])c2cccnc12	i	i	i	i	-5.1*	-180%*	i	-38%*	75%*	48%*	i
Cc1c(C(c2ccc(Cl)cc2Cl)c2c(O)c3ccccc3oc2=O)c(=O)n(-c2ccccc2)n1C (stereo not given)	i	i	i	i	i	·	·	·	·	·	·
Cc1cc(C)[n+](CCCC[n+]2c(C)cc(C)cc2C)c(C)c1	i	i	i	i	-8.9*	-438%*	98%*	-70%*	59%*	66%*	i
Cc1cccc(N2CCc3c2nc2ccccc2c3N)c1	i	-7*	i	i	-14*	-192%*	74%*	-49%*	98%*	81%*	i
Clc1cccc(C2NCc3ccccc3-n3cccc32)c1 (stereo not given)	i	i	i	i	i	·	·	·	·	·	·
CN1CCN(c2cccc3c2C(=O)c2ccccc2C3=O)CC1	17*	i	i	i	-18*	-288%*	82%*	-53%*	72%*	80%*	i
CN(C)CCc1nc2ccccc2c(=O)n1-c1ccccc1	i	i	i	i	i	·	·	·	·	·	·
COc1ccc(C(=O)C2CCCN(Cc3cccc(C)n3)C2)c(OC)c1 (stereo not given)	i	i	i	i	-6.4*	i	i	9.5%*	i	i	·
COCCCN1Cc2ccccc2C1=N	i	i	i	i	i	·	·	·	·	·	·
COc1cccc(C2(O)CCN(Cc3ccncc3)CC2)c1	i	i	i	i	i	·	·	·	·	·	·
CC1CN(c2ccc([N+](=O)[O-])c3cccnc23)CC(C)N1 (stereo not given)	i	i	i	104*	-10*	-358%*	i	-60%*	64%*	58%*	i
CN1CCN(c2ccc3c(c2)S(=O)(=O)c2ccccc2C3=O)CC1	i	i	i	i	-5.3*	90%*	i	-52%*	32%*	i	i
CN1CCCC(C(O)(c2ccccc2)c2ccccc2)C1 (stereo not given)	i	i	i	i	i	·	·	·	·	·	·
